Converted amounts (≈) assume the structure as drawn.
How the values were obtained:
Vero = test: Cytotoxicity against african green monkey Vero cells after 72 hrs; type: cell-based; conditions: Chlorocebus sabaeus
How it was run: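 VERO (CCL-81) monolayers exposed 72 h to 3-fold serial dilutions of compound. Viability read by tetrazolium dye reduction, product absorbance at 490 nm. Untreated cells set 0% inhibition, SDS-lysed cells 100% inhibition.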

[1] = system: Mycobacterium tuberculosis; test: Antimicrobial activity against Mycobacterium tuberculosis after 8 days in aerobic condition by alamar blue assay; type: functional; conditions: 192 h
How it was run: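 Replicating M. tb was tested in an 8-day microplate assay. Alamar blue was added on day 7 to measure growth. The MIC was taken as the lowest drug concentration giving >90% inhibition.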

[2] = system: Mycobacterium tuberculosis; test: Antimicrobial activity against Mycobacterium tuberculosis assessed as growth inhibition at 100 uM after 8 days under aerobic condition by alamar blue assay; type: functional; conditions: 192 h
[3] = system: Mycobacterium tuberculosis; test: Antimicrobial activity against Mycobacterium tuberculosis after 11 days under anaerobic condition by luminescence-based low oxygen recovery assay; type: functional; conditions: 264 h
[4] = system: Mycobacterium tuberculosis; test: Antimicrobial activity against Mycobacterium tuberculosis assessed as growth inhibition at 100 uM after 11 days under anaerobic condition by luminescence-based low oxygen recovery assay; type: functional; conditions: 264 h

Row | SMILES | IC50 (Vero) | MIC [1] | inhibition at 100 µM [2] | MIC [3] | inhibition at 100 µM [4]
1 | O=[N+]([O-])c1cn2c(n1)OCC(OCc1ccc(OC(F)(F)F)cc1)C2 (stereo unspecified) | > 128 µM |  |  |  | 
2 | O=[N+]([O-])c1nc2n(n1)C[C@H](OCc1ccc(OC(F)(F)F)cc1)CO2 | > 128 µM | > 128 µM | 81% |  | 
3 | O=[N+]([O-])c1nc2n(n1)C[C@@H](OCc1ccc(OC(F)(F)F)cc1)CO2 | > 128 µM | > 128 µM | 84% |  | 
4 | O=[N+]([O-])c1nc2n(n1)C[C@H](OCc1ccc(OCc3ccccc3)cc1)CO2 |  | > 128 µM | 18% |  | 
5 | O=[N+]([O-])c1cn2c(n1)CCC(OCc1ccc(OCc3ccccc3)cc1)C2 (stereo unspecified) |  | > 128 µM | 5% | > 128 µM | 49%
6 | O=[N+]([O-])c1cn2c(n1)NCC(OCc1ccc(OC(F)(F)F)cc1)C2 (stereo unspecified) |  | > 128 µM | 63% | > 128 µM | 64%
7 | CN1CC(OCc2ccc(OCc3ccccc3)cc2)Cn2nc([N+](=O)[O-])cc21 (stereo unspecified) | > 128 µM | > 128 µM | 58% | > 128 µM | 3%
8 | O=[N+]([O-])c1cc2n(n1)CC(OCc1ccc(OC(F)(F)F)cc1)CN2 (stereo unspecified) |  | > 128 µM | 61% | 111 µM (≈ 39.8 µg/mL) | 
9 | O=[N+]([O-])c1cc2n(n1)CC(OCc1ccc(OCc3ccccc3)cc1)CN2 (stereo unspecified) |  | > 128 µM | 55% | > 128 µM | 41%
10 | O=[N+]([O-])c1cn2c(n1)OCC(OCc1ccc(OCc3ccccc3)cc1)C2 (stereo unspecified) | > 128 µM |  |  |  | 
11 | O=[N+]([O-])c1cn2c(n1)SCC(OCc1ccc(OC(F)(F)F)cc1)C2 (stereo unspecified) | > 128 µM | 1.1 µM (≈ 0.413 µg/mL) |  | 13 µM (≈ 4.88 µg/mL) | 
12 | O=[N+]([O-])c1cn2c(n1)[S+]([O-])CC(OCc1ccc(OC(F)(F)F)cc1)C2 (stereo unspecified) | > 128 µM | > 128 µM | 87% | 92 µM (≈ 36 µg/mL) | 
13 | O=[N+]([O-])c1cn2c(n1)[S+]([O-])CC(OCc1ccc(OCc3ccccc3)cc1)C2 (stereo unspecified) | 63 µM | > 128 µM | 23% | > 128 µM | 20%
14 | O=[N+]([O-])c1cn2c(n1)S(=O)(=O)CC(OCc1ccc(OC(F)(F)F)cc1)C2 (stereo unspecified) | > 128 µM | > 128 µM | 89% | 89 µM (≈ 36.3 µg/mL) | 
15 | O=[N+]([O-])c1cn2c(n1)SCC(OCc1ccc(OCc3ccccc3)cc1)C2 (stereo unspecified) | > 128 µM | 1.1 µM (≈ 0.437 µg/mL) |  | 11 µM (≈ 4.37 µg/mL) | 
16 | O=[N+]([O-])c1cc2n(n1)CC(OCc1ccc(OCc3ccccc3)cc1)CO2 (stereo unspecified) | 82 µM | > 128 µM | 38% | > 128 µM | 19%
17 | O=[N+]([O-])c1cn2c(n1)S(=O)(=O)CC(OCc1ccc(OCc3ccccc3)cc1)C2 (stereo unspecified) | > 128 µM | > 128 µM | 61% | > 128 µM | 79%
18 | O=[N+]([O-])c1cn2c(n1)CCC(OCc1ccc(OC(F)(F)F)cc1)C2 (stereo unspecified) |  | 126 µM (≈ 45 µg/mL) |  | > 128 µM | 75%
19 | O=[N+]([O-])c1cc2n(n1)CC(OCc1ccc(OC(F)(F)F)cc1)CO2 (stereo unspecified) | 88 µM | > 128 µM | 89% |  | 86%
20 | CN1CC(OCc2ccc(OC(F)(F)F)cc2)Cn2nc([N+](=O)[O-])cc21 (stereo unspecified) | > 128 µM | > 128 µM | 61% | > 128 µM | 37%

Source: ChEMBL document CHEMBL1143279, “Synthesis, reduction potentials, and antitubercular activity of ring A/B analogues of the bioreductive drug (6S)-2-nitro-6-{[4-(trifluoromethoxy)benzyl]oxy}-6,7-dihydro-5H-imidazo[2,1-b][1,3]oxazine (PA-824)” (J Med Chem, 2009)
